# In ChEMBL document CHEMBL1938286, “A concise synthesis of viscolin, and its anti-inflammatory effects through the suppression of iNOS, COX-2, ERK phosphorylation and proinflammatory cytokines expressions” (Eur J Med Chem, 2012):
# Active and inactive are the calls of the source. The rule behind the calls is not given here.
# Columns and labels:
# Mus musculus [1] = assay: Antiinflammatory activity in ICR mouse assessed as inhibition of carrageenan-induced hind paw edema at 10 mg/kg, ip; assay type: functional, organism-based; set-up: dose 10 mg/kg
# Mus musculus [2] = assay: Antiinflammatory activity in ICR mouse assessed as decrease in carrageenan-induced MDA level at 10 mg/kg, ip measured after 5 hrs; assay type: functional, organism-based; set-up: dose 10 mg/kg
# In short: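 Male ICR mice (n = 6 per group) were dosed 30 min before intraplantar carrageenan. MDA in the edematous paw tissue was determined at the 5th hr after carrageenan.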
# Mus musculus [3] = assay: Antiinflammatory activity in ICR mouse assessed as decrease in carrageenan-induced serum NO level at 10 mg/kg, ip measured after 5 hrs; assay type: functional, organism-based; set-up: dose 10 mg/kg
# In short: (§1)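 Male ICR mice (18–25 g, n = 6 per group). Carrageenan was injected intraplantar into the paw, with drug given 30 min beforehand. Serum was collected at the 5th hr. Nitrite was measured colorimetrically by Griess reaction, and TNF-α by commercial ELISA. Data are mean ± SEM.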
# Mus musculus [4] = assay: Antiinflammatory activity in ICR mouse assessed as decrease in carrageenan-induced serum TNFalpha level at 10 mg/kg, ip measured after 5 hrs; assay type: functional, organism-based; set-up: dose 10 mg/kg; in short: as §1
# Mus musculus [5] = assay: Antioxidant activity in carrageenan-stimulated ICR mouse assessed as increase in CAT activity at 10 mg/kg, ip measured after 5 hrs; assay type: functional; settings: route intraperitoneal
# In short: (§2)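 Male ICR mice (n = 6 per group) received the drug 30 min before intraplantar carrageenan, and paw tissue was taken at the 5th hr. Total SOD was measured by inhibition of cytochrome c reduction, CAT by Aebi's method, and cytosolic GPx by Paglia–Valentine. Activities are in U/mg protein, given as mean ± SEM.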
# Mus musculus [6] = assay: Antioxidant activity in carrageenan-stimulated ICR mouse assessed as increase in SOD activity at 10 mg/kg, ip measured after 5 hrs; assay type: functional; settings: route intraperitoneal; in short: as §2
# Mus musculus [7] = assay: Antioxidant activity in carrageenan-stimulated ICR mouse assessed as increase in GPx activity at 10 mg/kg, ip measured after 5 hrs; assay type: functional; settings: route intraperitoneal; in short: as §2
# Mus musculus [8] = assay: Down regulation of COX-2 protein expression in carrageenan-stimulated ICR mouse at 10 mg/kg, ip measured after 5 hrs by Western blot analysis; assay type: functional; settings: route intraperitoneal
# In short: (§3)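 Male ICR mice (18–25 g, n = 6 per group) received intraplantar carrageenan. Paw tissue was taken 5 h after carrageenan. Lysates were made in RIPA buffer and 30 µg protein run on SDS-PAGE/PVDF immunoblot with ECL detection. Band intensities were quantified relative to the carrageenan-alone group across three independent experiments.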
# Mus musculus [9] = assay: Down regulation of iNOS protein expression in carrageenan-stimulated ICR mouse at 10 mg/kg, ip measured after 5 hrs by Western blot analysis; assay type: functional; settings: route intraperitoneal; in short: as §3
# Mus musculus [10] = assay: Antiinflammatory activity in carrageenan-stimulated ICR mouse assessed as decrease in neutrophil number at 8 mg/kg, ip measured after 5 hrs; assay type: functional, organism-based; set-up: dose 8 mg/kg
# In short: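 Male ICR mice were dosed 30 min before intraplantar carrageenan, and paw biopsies were taken 5 h later. Tissue was fixed in Dietric solution for 1 week at room temperature, dehydrated in graded ethanol and paraffin-embedded. 7-thickness sections were stained with hematoxylin–eosin or Van Gieson and examined by light microscopy.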
# Mus musculus [11] = assay: Antiinflammatory activity in carrageenan-stimulated ICR mouse assessed as reduction in iNOS immunoreactive cells at 8 mg/kg, ip measured after 5 hrs; assay type: functional, organism-based; set-up: dose 8 mg/kg
# Mus musculus [12] = assay: Antiinflammatory activity in carrageenan-stimulated ICR mouse assessed as reduction in COX2 immunoreactive cells at 8 mg/kg, ip measured after 5 hrs; assay type: functional, organism-based; set-up: dose 8 mg/kg
# Mus musculus [13] = assay: Antiinflammatory activity in ICR mouse assessed as inhibition of carrageenan-induced hind paw edema at 10 mg/kg, ip measured after 4 hrs; assay type: functional, organism-based; set-up: dose 10 mg/kg
smiles,measurement,setting,value
COc1ccc2c(c1)c(CC(=O)O)c(C)n2C(=O)c1ccc(Cl)cc1 [INDOMETHACIN],Activity,Mus musculus [1],Active
same,Activity,Mus musculus [2],Active
same,Activity,Mus musculus [3],Active
same,Activity,Mus musculus [4],Active
same,Activity,Mus musculus [5],4.65 U/mg
same,Activity,Mus musculus [6],3.85 U/mg
same,Activity,Mus musculus [7],10.45 U/mg
same,Activity,Mus musculus [8],73.1%
same,Activity,Mus musculus [9],69.1%
same,Activity,Mus musculus [10],Active
same,Activity,Mus musculus [11],Active
same,Activity,Mus musculus [12],Active
same,Activity,Mus musculus [13],Active
